Measured values taken from paper PMC5909815 (Nature chemical biology, 2017).

Tests used:
H1155 cells [1] = test: cell viability, combination of inhibitors with paclitaxel; type: cell-based
[2] = system: multiple cell lines (H650, H1155, H23); test: relative cell counts after treatment with selective inhibitors; type: cell-based; conditions: 72 h
Procedure, shortened: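 Cells were treated 72 h with test inhibitors at 1.5 μM (20 μM for FMK and SL0101), diluted from 10 mM DMSO stocks in complete RPMI. Viable cells were counted in triplicate by trypan blue exclusion on a hemocytometer. Data are biological triplicates each in technical triplicate, reported as median ± SD relative counts.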

ALK = ALK (Homo sapiens, UniProt Q9UM73); test: in vitro kinase assay; type: biochemical
Procedure, shortened: (§1)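 Biochemical kinase IC50s were determined by two contract providers. One used a 10-dose 3-fold serial dilution from 20 μM and the other a 9-dose 3-fold dilution from 20 μM, each in technical duplicate. Reported values are the mean of the combined datasets.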

EML4-ALK = EML4-ALK (Homo sapiens, UniProt Q9HC35+Q9UM73); test: c-ceritinib pulldown; type: binding; conditions: immobilized compound, cell lysate
H460 cells [3] = test: cell viability, combination with paclitaxel; type: cell-based
[4] = system: NSCLC cell lines (KRAS-mutant H650, H1155 and H23 cells); test: phenotypic drug screen, cell viability; type: cell-based; conditions: 72 h, 2.5 μM; ALK-negative lines
Procedure, shortened: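 Phenotypic screen: 240 compounds were tested across 20 NSCLC cell lines, seeded 1000 cells/well in 384-well plates and treated 24 h later. Compounds were diluted from 10 mM DMSO stocks in complete RPMI to final 0.5 μM and 2.5 μM for 72 h in biological duplicate. Viability was read by CellTiter-Glo luminescence and profiles were grouped by unsupervised hierarchical clustering.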

[5] = system: phosphorylation of YB1 at S102; test: Immunoblot, YB1 phosphorylation; type: cell-based; conditions: 3 h treatment
Procedure, shortened: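 YB1 phosphorylation was read by immunoblot after 3 h treatment: FMK 20 μM, OSI-906 1.5 μM, PF-573228 1.5 μM. Lysis was in NP40/Tris pH 7.5/glycerol/MgCl₂/NaCl buffer with phosphatase and protease inhibitors. Detection used HRP-conjugated anti-rabbit or anti-mouse secondaries.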

H650 and H1155 cells = test: cell viability, combination with paclitaxel; type: cell-based; conditions: 72 h
Procedure, shortened: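 Cells were plated at 1000 cells/well in 384-well format and dosed 24 h later with test compound alone or with the partner agent, each diluted in culture medium. After 72 h, viability was read by CellTiter-Glo luminescence (n = 3). Dose-response curves were fitted, and combination effects were scored by the Bliss model or by the Chou-Talalay combination index.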

ERK1/2 = test: in vitro kinase assay; type: biochemical; conditions: at 1.5 μM
[6] = system: RSK1/2 S380/S386 autophosphorylation in H23 cells; test: Western blot, RSK1/2 autophosphorylation; type: cell-based; conditions: 3 h
Procedure, shortened: (§2)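 H23 cells were treated for 3 h with test compounds: FMK at 20 μM, OSI-906 and PF-573228 at 1.5 μM. Target phosphorylation and downstream signals were read by western blot with HRP-conjugated secondary antibodies; n = 3.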

[7] = system: PDX tumor models with high pFAK1 staining (PDX1, PDX2, PDX3); test: ex vivo soft-agar 3D clonogenic assay, combination with paclitaxel; type: cell-based; conditions: particularly at low drug concentrations
H460 cells [8] = test: clonogenic assay, combination with paclitaxel; type: cell-based; conditions: 7 days
[9] = system: ERK phosphorylation in H23 cells; test: Western blot, ERK phosphorylation; type: cell-based; conditions: 3 h
Procedure, shortened: as §2

[10] = system: phosphorylation of RPS6 at S235/236; test: Immunoblot, RPS6 phosphorylation; type: cell-based
[11] = system: autophosphorylation of FAK1 in H23 cells; test: Western blot, FAK1 autophosphorylation; type: cell-based; conditions: 3 h
Procedure, shortened: as §2

AMPKα1 = AMPKα1 (Homo sapiens, UniProt Q13131); test: in vitro kinase assay; type: biochemical
Procedure, shortened: as §1

[12] = system: ALK-negative NSCLC cell lines (most sensitive cells); test: CellTiter-Glo cell viability, dose-response curves; type: cell-based
[13] = system: NRAS-mutant H1299 LCLC cells; test: cell viability, combination with paclitaxel; type: cell-based
FAK1 and RSK1/2 = test: c-ceritinib pulldown competition with free ceritinib; type: binding; conditions: 20 μM unmodified ceritinib, H650 cell lysate
FER = FER (Homo sapiens, UniProt P16591); test: in vitro kinase assay; type: biochemical
H1155 cells [14] = test: apoptosis by cleaved caspase 3/7 and PARP1; type: cell-based; conditions: for apoptosis, single drug: single drug treatment
NSCLC cells = test: cell cycle analysis by flow cytometry; type: cell-based
Procedure, shortened: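 Cell cycle: after incubation, cells were harvested, fixed in 70% cold ethanol and held at −20°C. They were then washed in PBS and stained with 1 μg/mL DAPI in 0.1% Triton X-100/PBS. DNA content was measured by flow cytometry and cell-cycle phases were modelled from the histograms.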

[15] = molecular target: RSK1/2 C-terminal kinase domain (CTKD); test: cross-competition pulldown with NTKD or CTKD inhibitors; type: binding; conditions: H650 lysate ± 20 μM BI-D1870 or FMK
[16] = patient plasma; cited from earlier work
mTOR = mTOR (Homo sapiens, UniProt P42345); test: in vitro kinase assay; type: biochemical; conditions: at 1.5 μM
[17] = system: AKT phosphorylation in H23 cells; test: Western blot, AKT phosphorylation; type: cell-based; conditions: 3 h
Procedure, shortened: as §2

Sequence of AMPKα1 (Q13131 whole entry): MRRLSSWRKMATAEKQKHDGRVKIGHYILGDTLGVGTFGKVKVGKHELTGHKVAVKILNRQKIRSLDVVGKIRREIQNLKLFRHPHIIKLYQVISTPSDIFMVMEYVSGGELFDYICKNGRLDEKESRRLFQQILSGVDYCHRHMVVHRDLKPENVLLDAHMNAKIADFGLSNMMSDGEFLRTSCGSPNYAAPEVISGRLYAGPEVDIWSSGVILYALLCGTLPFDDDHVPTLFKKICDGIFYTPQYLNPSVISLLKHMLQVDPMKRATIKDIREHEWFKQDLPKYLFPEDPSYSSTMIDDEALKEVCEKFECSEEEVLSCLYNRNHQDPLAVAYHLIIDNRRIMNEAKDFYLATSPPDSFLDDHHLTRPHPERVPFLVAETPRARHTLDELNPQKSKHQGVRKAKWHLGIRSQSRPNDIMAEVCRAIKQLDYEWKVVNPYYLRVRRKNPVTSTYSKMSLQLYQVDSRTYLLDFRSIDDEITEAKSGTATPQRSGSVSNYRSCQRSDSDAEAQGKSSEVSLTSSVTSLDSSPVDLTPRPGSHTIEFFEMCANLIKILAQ
Sequence of AMPKα1 (Q9Y478 whole entry partner): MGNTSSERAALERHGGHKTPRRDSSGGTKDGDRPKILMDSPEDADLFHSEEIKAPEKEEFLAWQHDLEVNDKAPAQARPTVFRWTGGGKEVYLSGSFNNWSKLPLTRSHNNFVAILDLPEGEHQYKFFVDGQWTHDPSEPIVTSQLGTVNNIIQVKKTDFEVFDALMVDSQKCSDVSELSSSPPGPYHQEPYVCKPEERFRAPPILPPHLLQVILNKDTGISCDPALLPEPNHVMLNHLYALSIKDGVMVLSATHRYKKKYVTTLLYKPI
Sequence of AMPKα1 (P54619 whole entry partner): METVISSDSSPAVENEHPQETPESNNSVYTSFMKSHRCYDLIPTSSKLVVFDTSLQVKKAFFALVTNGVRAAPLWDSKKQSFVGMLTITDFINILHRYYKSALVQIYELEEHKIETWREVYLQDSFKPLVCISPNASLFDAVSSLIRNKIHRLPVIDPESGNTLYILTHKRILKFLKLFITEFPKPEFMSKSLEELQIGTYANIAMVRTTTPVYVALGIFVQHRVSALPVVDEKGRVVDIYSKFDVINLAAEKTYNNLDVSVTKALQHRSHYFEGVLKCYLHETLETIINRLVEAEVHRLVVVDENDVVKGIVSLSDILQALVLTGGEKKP
Sequence of FER (P16591 whole entry): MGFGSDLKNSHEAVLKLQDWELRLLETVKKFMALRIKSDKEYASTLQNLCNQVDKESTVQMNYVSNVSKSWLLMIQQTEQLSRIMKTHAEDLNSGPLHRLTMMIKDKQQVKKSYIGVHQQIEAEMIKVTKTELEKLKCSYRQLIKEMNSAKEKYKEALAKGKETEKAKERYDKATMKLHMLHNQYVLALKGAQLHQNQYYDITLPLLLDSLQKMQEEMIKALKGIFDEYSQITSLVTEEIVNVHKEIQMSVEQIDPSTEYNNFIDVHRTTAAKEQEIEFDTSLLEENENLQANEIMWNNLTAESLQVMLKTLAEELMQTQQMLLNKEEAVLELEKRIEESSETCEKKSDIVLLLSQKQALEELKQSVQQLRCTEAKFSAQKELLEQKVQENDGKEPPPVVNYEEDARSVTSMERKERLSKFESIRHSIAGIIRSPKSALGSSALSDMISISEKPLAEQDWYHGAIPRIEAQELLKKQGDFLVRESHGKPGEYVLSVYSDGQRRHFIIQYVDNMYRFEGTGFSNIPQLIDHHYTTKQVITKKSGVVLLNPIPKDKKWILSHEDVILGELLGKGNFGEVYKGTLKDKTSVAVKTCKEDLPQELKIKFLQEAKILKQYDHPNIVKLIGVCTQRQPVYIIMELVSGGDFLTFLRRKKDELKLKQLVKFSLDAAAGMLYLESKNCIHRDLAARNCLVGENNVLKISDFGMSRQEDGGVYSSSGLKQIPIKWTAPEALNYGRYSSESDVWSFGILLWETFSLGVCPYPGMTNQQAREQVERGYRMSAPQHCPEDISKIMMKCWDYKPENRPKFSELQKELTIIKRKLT
Sequence of ALK (Q9UM73 19-1620): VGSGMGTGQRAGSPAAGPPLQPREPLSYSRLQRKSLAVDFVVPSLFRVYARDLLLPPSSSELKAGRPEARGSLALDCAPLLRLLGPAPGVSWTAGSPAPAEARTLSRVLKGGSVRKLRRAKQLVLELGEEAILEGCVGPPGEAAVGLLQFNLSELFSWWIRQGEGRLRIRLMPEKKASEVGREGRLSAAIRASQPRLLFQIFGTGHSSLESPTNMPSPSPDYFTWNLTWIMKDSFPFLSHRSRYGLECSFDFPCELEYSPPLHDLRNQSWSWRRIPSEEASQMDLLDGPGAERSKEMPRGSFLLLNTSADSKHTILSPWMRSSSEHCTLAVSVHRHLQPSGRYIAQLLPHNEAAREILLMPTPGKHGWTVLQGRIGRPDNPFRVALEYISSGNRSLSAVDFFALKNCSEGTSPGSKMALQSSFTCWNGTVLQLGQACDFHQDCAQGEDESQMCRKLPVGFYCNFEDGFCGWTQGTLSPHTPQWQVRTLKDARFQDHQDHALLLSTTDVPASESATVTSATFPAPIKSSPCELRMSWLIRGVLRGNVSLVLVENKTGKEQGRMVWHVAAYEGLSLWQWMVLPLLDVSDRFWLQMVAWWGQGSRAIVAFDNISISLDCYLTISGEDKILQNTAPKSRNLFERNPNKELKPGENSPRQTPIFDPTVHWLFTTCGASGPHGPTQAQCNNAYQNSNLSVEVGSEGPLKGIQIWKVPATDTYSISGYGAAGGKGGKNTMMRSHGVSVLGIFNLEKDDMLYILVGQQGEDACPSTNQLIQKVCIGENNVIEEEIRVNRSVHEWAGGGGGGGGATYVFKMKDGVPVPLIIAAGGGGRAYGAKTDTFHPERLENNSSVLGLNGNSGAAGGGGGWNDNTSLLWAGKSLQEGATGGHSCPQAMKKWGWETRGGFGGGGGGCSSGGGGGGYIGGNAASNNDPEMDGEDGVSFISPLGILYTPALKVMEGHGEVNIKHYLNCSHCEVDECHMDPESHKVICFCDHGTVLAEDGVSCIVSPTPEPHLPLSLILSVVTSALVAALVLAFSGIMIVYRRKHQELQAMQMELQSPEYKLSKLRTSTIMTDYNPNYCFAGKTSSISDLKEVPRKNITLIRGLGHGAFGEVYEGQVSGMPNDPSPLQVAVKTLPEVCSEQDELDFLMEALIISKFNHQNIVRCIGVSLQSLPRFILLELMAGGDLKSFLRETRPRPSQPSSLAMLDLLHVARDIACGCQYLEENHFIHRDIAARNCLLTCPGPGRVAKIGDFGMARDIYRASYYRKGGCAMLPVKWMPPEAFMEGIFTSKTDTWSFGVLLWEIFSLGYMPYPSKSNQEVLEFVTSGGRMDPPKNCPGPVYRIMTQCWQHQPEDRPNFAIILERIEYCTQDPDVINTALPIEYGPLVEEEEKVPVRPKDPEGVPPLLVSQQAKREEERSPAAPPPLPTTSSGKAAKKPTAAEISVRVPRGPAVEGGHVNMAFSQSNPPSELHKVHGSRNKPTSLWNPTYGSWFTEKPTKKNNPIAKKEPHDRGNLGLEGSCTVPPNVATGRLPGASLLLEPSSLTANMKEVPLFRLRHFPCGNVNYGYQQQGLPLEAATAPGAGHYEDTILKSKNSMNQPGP

## CNC(=O)c1ccccc1Nc1nc(Nc2ccc3c(c2OC)CCC[C@H](N2CCN(CCO)CC2)C3)ncc1Cl [CEP-37440]
H1155 cells [1]
  synergy with paclitaxel: strongly synergized

## Cc1ccc(-c2c(C(=O)CF)n(CCCO)c3ncnc(N)c23)cc1 [FMK]
[2]; 20 μM
  effect on viability, single agent: little effect

## C[C@]1(O)C[C@@H](c2nc(-c3ccc4ccc(-c5ccccc5)nc4c3)c3c(N)nccn32)C1 [OSI-906]
[2]; 1.5 μM
  effect on viability, single agent: little effect

## CS(=O)(=O)c1cccc(CNc2nc(Nc3ccc4c(c3)CCC(=O)N4)ncc2C(F)(F)F)c1 [PF-573228]
[2]; 1.5 μM
  effect on viability, single agent: little effect

## CC(=O)O[C@@H]1[C@@H](OC(C)=O)[C@@H](O)[C@H](Oc2c(-c3ccc(O)cc3)oc3cc(O)cc(O)c3c2=O)O[C@H]1C [SL0101]
[2]; 20 μM
  effect on viability, single agent: little effect

## Cc1cc(Nc2ncc(Cl)c(Nc3ccccc3S(=O)(=O)C(C)C)n2)c(OC(C)C)cc1C1CCN(CCCN)CC1 [c-ceritinib]
ALK
  ALK inhibition: Activity was confirmed
EML4-ALK
  binding of EML4-ALK: ability to bind

## Cc1cc(Nc2ncc(Cl)c(Nc3ccccc3S(=O)(=O)C(C)C)n2)c(OC(C)C)cc1C1CCNCC1 [ceritinib, 5-Chloro-N2-(2-isopropoxy-5-methyl-4-(piperidin-4-yl)phenyl)-N4-(2-(isopropylsulfonyl)phenyl)pyrimidine-2,4-diamine]
H460 cells [3]
  synergy, CI values: highly synergistic
[4]
  activity in viability screen: specific ALK-independent activity
[5]
  effect on YB1 S102 phosphorylation: inhibited
H650 and H1155 cells
  synergy, Bliss model of independence: substantial synergy
ERK1/2
  inhibition: not significantly inhibited
[6]
  effect on RSK1/2 S380/S386 autophosphorylation: inhibited
[7]
  synergy (Bliss), 3D ex vivo culture: pronounced synergy
H460 cells [8]
  combination effect, clonogenic assay: pronounced combination effects
[9]
  effect on ERK phosphorylation: only minor effects
[10]
  effect on RPS6 S235/236 phosphorylation: inhibited
[11]
  effect on autophosphorylation of FAK1: reduced
AMPKα1
  IC50: 2500 nM
[12]; 72 h, read-out: IC50, inhibition of viability
  IC50: 1000 to 2000 nM
[12]; read-out: Emax, viability
  viability at 4 µM: 0%
[13]
  response to combination: strong response
FAK1 and RSK1/2
  competition from the affinity matrix: competed away
FER
  IC50: 5 nM
H1155 cells [14]; ceritinib combined with paclitaxel
  apoptosis, combination: significant increase in apoptosis
H1155 cells [14]
  apoptosis, single drug: no effect
NSCLC cells
  cell cycle effect: G1 cell cycle arrest
[15]
  kinase domain bound: binds to the CTKD
H1155 cells [1]
  synergy with paclitaxel: pronounced synergy
[16]
  clinical plasma concentrations: 1.4 to 2.3 µM
mTOR
  inhibition: not significantly inhibited
[17]
  effect on AKT phosphorylation: reduced

## c1cc(-c2cnn3cc(-c4ccc(OCCN5CCCCC5)cc4)cnc23)ccn1 [compound C]
H1155 cells [1]
  synergy with paclitaxel: did not synergize

## CC(=O)O[C@H]1C(=O)[C@@]2(C)[C@H]([C@H](OC(=O)c3ccccc3)[C@]3(O)C[C@H](OC(=O)[C@H](O)[C@@H](NC(=O)c4ccccc4)c4ccccc4)C(C)=C1C3(C)C)[C@]1(OC(C)=O)CO[C@@H]1C[C@@H]2O [paclitaxel]
H1155 cells [14]
  apoptosis, single drug: no effect

## CN(C)C(=O)c1cc2cnc(Nc3ccc(N4CCNCC4)cn3)nc2n1C1CCCC1 [ribociclib]
H1155 cells [1]
  synergy with paclitaxel: did not exhibit synergy
